This is a sample that favours compounds with a hit; in the whole collection about 9.3% have one here.
E coli WT exp: growth inhibitors of E. coli BW25113 wild type | OD600 absorbance | growth inhibition, % at 100 µM | 0.15% of 98,000 active | AID 710;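 active = growth inhibition above about 50% at one test dose, limit read from the data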;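 also: growth measured after 20 h incubation at 37 °C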
Ecoli tolC: E. coli tolC mutant growth inhibition; E. coli BW25113 tolC mutant growth, OD615; growth inhibition, % at 10 µM (by protocol); 2.2% of 65,000 active; AID 573;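 active = growth inhibition at or above a cutoff equal to the mean over every tested compound plus 3 SD, cut at about 60% in these data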;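 also: growth measured after 20 h incubation at 37 °C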
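Assay system: tolC-deleted E. coli BW25113. Medium: kanamycin-containing LB broth (50 µg/mL). Dosing: 10 µM final, single dose. Timing: bacterial growth with compound for 20 h at 37 °C. Detection: A615 absorbance measurement. Read-out basis: growth inhibition in percent.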
D1 mod: D1 dopamine receptor (human) allosteric modulation; AID 641; 5.9% of 58,000 active; HEK293 D1, CRE-luciferase, dopamine EC30 potentiation; actives deviate in either direction; B-score at 10 µM; P21728;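 active = luminescence count or its row- and column-corrected plate score outside the 99.7% band of the plate's sample wells, on either side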
Target sequence (P21728 whole entry, looked up): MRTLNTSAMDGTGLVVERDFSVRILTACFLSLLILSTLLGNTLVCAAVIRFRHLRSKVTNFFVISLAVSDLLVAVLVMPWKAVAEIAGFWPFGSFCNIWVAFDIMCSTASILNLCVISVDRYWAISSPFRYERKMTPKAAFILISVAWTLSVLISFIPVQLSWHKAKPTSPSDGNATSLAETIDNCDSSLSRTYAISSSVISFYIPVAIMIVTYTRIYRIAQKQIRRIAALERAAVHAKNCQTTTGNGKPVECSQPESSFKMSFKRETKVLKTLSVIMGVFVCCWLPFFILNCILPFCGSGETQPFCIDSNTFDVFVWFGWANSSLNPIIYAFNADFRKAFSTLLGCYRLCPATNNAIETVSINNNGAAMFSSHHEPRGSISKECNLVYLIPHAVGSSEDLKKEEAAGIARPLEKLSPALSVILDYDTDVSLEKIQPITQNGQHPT
DAT uptake mod: human DAT dopamine uptake with cocaine, either direction; 1.3% of 110,000 active; LLC-PK1 hDAT cells, [14C]-dopamine uptake with cocaine IC80; actives deviate in either direction; Q01959; B-score at 10 µM;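 active = Z score or B-score, a plate-position-corrected score, falls beyond the plate's 99.7% confidence bounds, in either direction; inactive = both scores lie inside the 99.7% bounds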;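 also: scored against the spread of the other compound wells on the same plate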
PostGolgi ctrl: growth of the yeast control strain, post-Golgi counter-screen; 5% of 98,000 active; inhibition, % at 10 µM; efflux-deficient yeast background strain, growth absorbance A615, 16 h
PostGolgi yeast: growth inhibition of a yeast mutant, post-Golgi transport screen | post-Golgi transport phenotypic cell assay | inhibition, % at 10 µM | 0.9% of 98,000 active;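 also: yeast cells grown in 1536-well plates; yeast grown about 18 h at 30C before absorbance read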
An asterisk follows results filed as active; · = no result given. Rule as the data show it, unless noted: active = inhibition above about 30%; inactive = the rest.

SMILES	E coli WT exp	Ecoli tolC	D1 mod	DAT uptake mod	PostGolgi ctrl	PostGolgi yeast
Clc1ccc(-c2nnc(NC3=NCCCCC3)o2)cc1	1.0	-6.7	-5.79*	0.295	30.5*	-8.9
Cc1cc(C(=O)Nc2ccccn2)cs1	2.0	-2.4	-3.77*	0.804	7.7	22.5
C=C(C)C1CC=C(CN2CC(C)OC(C)C2)CC1 (configuration not stated)	1.0	·	·	0.208	17.4	94.8*
COc1ccccc1C(=O)Nc1sc2c(c1C(=O)NCc1ccco1)CCCC2	-1.0	·	·	0.928	7.8	-6.5
CCOc1ccc(NC(=O)c2cccc3c2C(=O)N(Cc2cccnc2)C3)cc1	-5.0	19.8	1.76	-0.312	32.4*	-4.0
Clc1ccc(-c2cn3nc4c(nc3n2)CCCC4)cc1	-4.0	·	·	-0.249	12.2	3.6
CCOC(=O)c1csc(Nc2nc3ccc(F)cc3s2)n1	-2.0	88.1*	·	·	23.8	-5.6
CCc1cccc2c(C=C(C#N)C#N)cn(CC(=O)N3CCCCCC3)c12	-19.0	·	·	0.59	17.6	-8.1
COc1ccc(CCNC(=O)c2[nH]c(C)c(C(C)=O)c2C)cc1	8.0	·	·	-0.158	6.9	0.8
CCN1CCN(C(=S)c2ccc(OCC(=O)N3CCOCC3)cc2)CC1	9.0	·	·	-0.344	1.9	-10.5
Fc1ccc(NCc2nnc(SCc3nnc(-c4ccccc4)o3)n2CC2CCCO2)cc1 (configuration not stated)	5.0	8.9	-0.736	2.4	7.9	-10.3
O=S(=O)(N/N=C\C=C\c1ccccc1)c1ccc(Cl)cc1	-8.0	·	·	0.82	19.3	-7.7
CC(=O)Nc1ccc(NC(=O)Cn2cnc3c(cnn3C(C)(C)C)c2=O)cc1	5.0	-6.7	0.436	1.08	8.6	-2.6
O=C(CC1C(=O)NC2CCCCC2N1C(=O)c1ccc(F)cc1)Nc1ccccc1 (configuration not stated)	4.0	·	·	2.9*	-3.4	-2.3
CCc1ccc2[nH]c(=O)c(CN(Cc3ccc4c(c3)OCO4)Cc3nnnn3C3CCCC3)cc2c1	-9.0	48.8	·	0.274	15.1	-2.3
CCCCCn1c(=N)n(CC(O)COc2ccccc2OC)c2ccccc21 (configuration not stated)	16.0	15.0	-5.83*	2.48	5.5	-0.2
CC(=O)C1=C(O)C(=O)N(Cc2ccco2)C1c1ccc(F)cc1 (configuration not stated)	5.0	-8.9	-2.76*	0.0117	-6.2	14.3
CN1CCN(c2ccccc2NC(=O)c2ccc(OCc3ccccc3)cc2)CC1	5.0	11.5	-4.63*	2.58*	14.3	-0.9
CN1CCN(c2ccccc2NC(=O)COc2ccc(Br)cc2)CC1	1.0	·	·	0.186	0.6	4.7
C[C@@H]1CCC[C@]2(O[C@H](CCO)C[C@@H](O)[C@@H]2O)O1	·	·	·	0.278	·	·
O=C(Nc1ccccc1)c1ccccc1NS(=O)(=O)c1ccc(Cl)s1	34.0	·	·	-0.0148	44.3*	-7.5
Cc1nnc(Sc2nc3c(c(=O)[nH]c(=O)n3C)n2Cc2ccccc2Cl)s1	·	-5.0	1.4	·	·	·
CS(=O)(=O)N(CC(=O)Nc1ccccc1Sc1ccccc1)c1ccc(F)cc1	-18.0	·	·	0.0267	54.5*	-2.0
O=C(Nc1sc2c(c1C(=O)O)CCC2)c1ccccc1	-9.0	·	·	·	20.6	26.3
O=C(Nc1nnc(C2CCCCC2)s1)c1ccco1	-7.0	2.2	0.0178	-1.74*	24.9	-0.5
SMILES	E coli WT exp	Ecoli tolC	D1 mod	DAT uptake mod	PostGolgi ctrl	PostGolgi yeast
C/C=C\C=C\C(=O)Nc1cccc(C2=NOC3(C2)C[C@@H](C(N)=O)N(C(=O)C(c2ccccc2)c2ccccc2)C3)c1 (some centres not stated)	·	·	·	1.36	·	·
CCOC(=O)N1CCC(NC(=O)CSCc2nc(-c3ccc(OC)c(OC)c3)oc2C)CC1	5.0	-5.6	1.31	·	4.5	-6.8
CCOC(=O)C1Cn2c(nc3c(c2=O)C(C)(C)Cc2ccccc2-3)S1 (configuration not stated)	-1.0	36.3	1.08	0.735	31.7*	21.6
c1ccc(-c2csc(N3CCCCCC3)n2)cc1	3.0	16.5	0.483	-0.462	3.9	6.1
O=C1CC(c2cccc(Cl)c2)c2cc3c(cc2N1)CCC3 (configuration not stated)	2.0	·	·	-0.308	88.9*	0.8
CCO[C@@H]1OC(C(=O)Nc2ccccc2)=C[C@H](C2CC2)[C@H]1CCCO	·	·	·	0.0249	·	·
CC(C)CN(C(=O)c1nn(C)c(=O)c2ccccc12)c1nc2ccccc2s1	-8.0	·	·	0.739	16.6	1.7
O=c1c2nnn(Cc3ccccc3)c2ncn1C/C=C/c1ccccc1	1.0	7.3	0.00261	0.092	8.2	-10.2
C=CCSc1nc2ccccc2n1C(=O)/C=C/c1cc(OC)c(OC)c(OC)c1	-9.0	·	·	·	38.4*	2.7
CC(=O)Nc1ccc(S(=O)(=O)NC2=NCN(CCOC(=O)c3ccccc3)CN2)cc1	1.0	-0.6	-5.21*	-0.00311	10.1	-4.7
O=C(c1ccco1)N(CCC(c1ccccc1)c1ccco1)Cc1ccc(F)cc1 (configuration not stated)	-21.0	·	·	0.309	39.8*	-5.1
CC1CCc2nc(NC(=O)c3cc(C(C)(C)C)nn3C)sc2C1 (configuration not stated)	·	67.0*	0.0731	·	·	·
Cc1ccc(NC(=O)CC2C(=O)NC3CCCCC3N2C(=O)c2ccc(F)cc2)cc1C (configuration not stated)	-8.0	15.2	1.69	0.068	0.0	-3.8
O=C(CS(=O)(=O)c1ccccc1)Nc1nc(-c2ccccc2)cs1	-5.0	100.0*	·	0.0724	41.1*	-8.3
CCC(c1nnnn1C1CCCCC1)N1CCN(C2CCCC2)CC1 (configuration not stated)	1.0	-15.1	-0.276	-0.887	10.9	-3.0
CC1CCCCN1C(=O)Cn1cc(/C=C2/C(=O)Nc3ccccc32)c2ccccc21 (configuration not stated)	-15.0	·	·	2.3	76.6*	60.8*
Cc1ccc(S(=O)(=O)n2[nH]c(=O)cc2N)cc1	·	·	·	-0.941	·	·
N#CC1=C(SCc2ccccc2Cl)NC(=O)C(C(N)=O)C1 (configuration not stated)	4.0	-14.3	-0.469	-1.74	-1.3	-12.1
FC(F)(F)c1ccc(C2[C@H]3CN(Cc4cccnc4)[C@H](c4ccccc4)C34CC2(c2ccccc2)C4)cc1 (some centres not stated)	·	·	·	-0.154	·	·
CCOC(=O)CNC(=O)CSc1nnc(Cn2cnc3ccccc32)n1C	3.0	·	0.13	-0.347	8.2	1.0
Cn1c(Sc2ccc(Br)cc2)c(C=O)c2ccccc21	-17.0	·	·	-0.696	31.5*	-1.6
Cc1ccc(NC(=O)C2CCCN(S(=O)(=O)c3cnc[nH]3)C2)c(Br)c1 (configuration not stated)	2.0	12.4	0.147	0.053	5.1	-7.1
CCOc1cc(CNCCO)cc(Br)c1OCc1ccc(Cl)cc1Cl	80.0*	·	·	0.889	90.0*	27.0
Cc1ncoc1C(=O)Nc1cccc(Cl)c1	-3.0	-4.0	-0.0169	-0.0282	-1.3	12.6
CC(C)(C)C(=O)NCCc1nc2ccccc2n1CC(=O)c1ccc(Cl)cc1	·	·	·	0.294	·	·
Cc1ccc(NCc2nnc(SCCN3CCCCC3)n2CC2CCCO2)cc1Cl (configuration not stated)	8.0	-11.2	2.27	2.41*	2.3	-2.0

Bioassay records as filed in PubChem.
